ChEMBL document CHEMBL1134527, “Discovery of novel mesangial cell proliferation inhibitors using a three-dimensional database searching method” (2001)

Test system: RPTEC
Experiment: Compound was evaluated for the renal proximal tubular epithelial cell (RPTEC) proliferation assay using RPTEC's at a dose of 10 uM
Assay type: functional
Conditions: Homo sapiens
Procedure, shortened: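 Human renal proximal tubular epithelial cells, run by the same [³H]thymidine method as the mesangial assay. Compound added in DMEM + 2% FBS for 18 h after serum-free pre-incubation. DNA synthesis taken as TCA-insoluble counts, four wells per concentration. Inhibition % = (control − sample)/(control − blank), where blank is DMEM alone.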

| SMILES | inhibition at 10 µM |
| --- | --- |
| Cc1c(Cc2c(Cl)cccc2Cl)c(=O)oc2cc(OCC(=O)OCC(=O)c3ccccc3)ccc12 | 31% |
| CCOP(=O)(Cc1ccc(C(=O)Nc2nc3c(OC)cc(OC)cc3s2)cc1)OCC | 103% |
| CCOC(=O)c1cc(NC(=O)NC(=O)c2c(Cl)cccc2Cl)ccc1Oc1cncc(Cl)c1 | 96% |
| CO/C(O)=C(/C=N/c1ccc(Oc2ccccc2OC(C)C)nc1)NC(=O)c1ccccc1 | 8% |
| Cc1c(Cc2c(Cl)cccc2Cl)c(=O)oc2cc(OCC(=O)OCC(=O)c3ccc(Cl)cc3)ccc12 | 21% |
| CCOP(=O)(Cc1ccc(C(=O)Nc2cc(-c3ccc(Cl)cc3)no2)cc1)OCC | 99% |
| CCOP(=O)(Cc1ccc(C(=O)Nc2ccccn2)cc1)OCC | 60% |
| CCOP(=O)(Cc1ccc(C(=O)Nc2nc(-c3ccccc3)ns2)cc1)OCC | 96% |
| CCOP(=O)(Cc1ccc(C(=O)Nc2ccc(Br)cc2C#N)cc1)OCC [IBROLIPIM] | 77% |

Test system: not listed separately
Experiment: Compound was tested for the in vitro MC proliferation Inhibitory activity at a dose of 1 uM against normal human mesangial cells
Assay type: functional
Conditions: not given
Procedure, shortened: (§1)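 Normal human glomerular mesangial cells grown in MCDB131 with 5% FBS, amphotericin B and gentamycin. Plated at 2 × 10⁴ cells/well for 3 days, then serum-free 4 days. Exposed to compound in DMEM + 2% FBS for 18 h with 1 μCi/mL [³H]thymidine. TCA-insoluble counts read; four wells per concentration. Inhibition % = (control − sample)/(control − DMEM blank).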

| SMILES | inhibition at 1 µM |
| --- | --- |
| Cc1c(Cc2c(Cl)cccc2Cl)c(=O)oc2cc(OCC(=O)OCC(=O)c3ccccc3)ccc12 | 60% |
| CCOP(=O)(Cc1ccc(C(=O)Nc2nc3c(OC)cc(OC)cc3s2)cc1)OCC | 59% |
| CCOC(=O)c1cc(NC(=O)NC(=O)c2c(Cl)cccc2Cl)ccc1Oc1cncc(Cl)c1 | 105% |
| CO/C(O)=C(/C=N/c1ccc(Oc2ccccc2OC(C)C)nc1)NC(=O)c1ccccc1 | 73% |
| Cc1c(Cc2c(Cl)cccc2Cl)c(=O)oc2cc(OCC(=O)OCC(=O)c3ccc(Cl)cc3)ccc12 | 74% |
| CCOP(=O)(Cc1ccc(C(=O)Nc2cc(-c3ccc(Cl)cc3)no2)cc1)OCC | 91% |
| CCOP(=O)(Cc1ccc(C(=O)Nc2ccccn2)cc1)OCC | 65% |
| CCOP(=O)(Cc1ccc(C(=O)Nc2nc(-c3ccccc3)ns2)cc1)OCC | 85% |

Test system: RPTEC
Experiment: Compound was evaluated for the renal proximal tubular epithelial cell ( RPTEC) proliferation assay using RPTEC''s at a dose of 1 uM
Assay type: functional
Conditions: Homo sapiens
Procedure, shortened: (§2)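 Human renal proximal tubular epithelial cells handled as in the mesangial assay: plated 2 × 10⁴ cells/well for 3 days, serum-starved 4 days. Then 18 h in DMEM + 2% FBS with compound and 1 μCi/mL [³H]thymidine. TCA-precipitable counts measured; four wells per concentration. % inhibition = (control − sample)/(control − blank).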

| SMILES | inhibition at 1 µM |
| --- | --- |
| Cc1c(Cc2c(Cl)cccc2Cl)c(=O)oc2cc(OCC(=O)OCC(=O)c3ccccc3)ccc12 | 24% |
| CCOP(=O)(Cc1ccc(C(=O)Nc2nc3c(OC)cc(OC)cc3s2)cc1)OCC | 39% |
| CCOC(=O)c1cc(NC(=O)NC(=O)c2c(Cl)cccc2Cl)ccc1Oc1cncc(Cl)c1 | 32% |
| CO/C(O)=C(/C=N/c1ccc(Oc2ccccc2OC(C)C)nc1)NC(=O)c1ccccc1 | 12% |
| Cc1c(Cc2c(Cl)cccc2Cl)c(=O)oc2cc(OCC(=O)OCC(=O)c3ccc(Cl)cc3)ccc12 | 6% |
| CCOP(=O)(Cc1ccc(C(=O)Nc2cc(-c3ccc(Cl)cc3)no2)cc1)OCC | 88% |
| CCOP(=O)(Cc1ccc(C(=O)Nc2ccccn2)cc1)OCC | 32% |
| CCOP(=O)(Cc1ccc(C(=O)Nc2nc(-c3ccccc3)ns2)cc1)OCC | 61% |

Test system: not listed separately
Experiment: Compound was tested for the in vitro MC proliferation Inhibitory activity at a dose of 0.1 uM against normal human mesangial cells
Assay type: functional
Conditions: not given
Procedure, shortened: as §1

| SMILES | inhibition at 0.1 µM |
| --- | --- |
| Cc1c(Cc2c(Cl)cccc2Cl)c(=O)oc2cc(OCC(=O)OCC(=O)c3ccccc3)ccc12 | 49% |
| CCOP(=O)(Cc1ccc(C(=O)Nc2nc3c(OC)cc(OC)cc3s2)cc1)OCC | 59% |
| CCOC(=O)c1cc(NC(=O)NC(=O)c2c(Cl)cccc2Cl)ccc1Oc1cncc(Cl)c1 | 90% |
| CO/C(O)=C(/C=N/c1ccc(Oc2ccccc2OC(C)C)nc1)NC(=O)c1ccccc1 | 68% |
| Cc1c(Cc2c(Cl)cccc2Cl)c(=O)oc2cc(OCC(=O)OCC(=O)c3ccc(Cl)cc3)ccc12 | 72% |
| CCOP(=O)(Cc1ccc(C(=O)Nc2cc(-c3ccc(Cl)cc3)no2)cc1)OCC | 69% |
| CCOP(=O)(Cc1ccc(C(=O)Nc2ccccn2)cc1)OCC | 62% |
| CCOP(=O)(Cc1ccc(C(=O)Nc2nc(-c3ccccc3)ns2)cc1)OCC | 62% |

Test system: not listed separately
Experiment: Compound was tested for the in vitro MC proliferation Inhibitory activity at a dose of 10 uM against normal human mesangial cells
Assay type: functional
Conditions: not given
Procedure, shortened: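 Normal human glomerular mesangial cells kept in MCDB131 with amphotericin B, gentamycin and 5% FBS. Seeded 2 × 10⁴ cells/well, grown 3 days, serum-starved 4 days. Then given compound in DMEM + 2% FBS for 18 h with 1 μCi/mL [³H]thymidine. TCA-insoluble counts read by scintillation, four wells per concentration. Inhibition % = (control − sample)/(control − blank), where blank is DMEM alone.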

| SMILES | inhibition at 10 µM |
| --- | --- |
| Cc1c(Cc2c(Cl)cccc2Cl)c(=O)oc2cc(OCC(=O)OCC(=O)c3ccccc3)ccc12 | 66% |
| CCOP(=O)(Cc1ccc(C(=O)Nc2nc3c(OC)cc(OC)cc3s2)cc1)OCC | 108% |
| CCOC(=O)c1cc(NC(=O)NC(=O)c2c(Cl)cccc2Cl)ccc1Oc1cncc(Cl)c1 | 112% |
| CO/C(O)=C(/C=N/c1ccc(Oc2ccccc2OC(C)C)nc1)NC(=O)c1ccccc1 | 82% |
| Cc1c(Cc2c(Cl)cccc2Cl)c(=O)oc2cc(OCC(=O)OCC(=O)c3ccc(Cl)cc3)ccc12 | 80% |
| CCOP(=O)(Cc1ccc(C(=O)Nc2cc(-c3ccc(Cl)cc3)no2)cc1)OCC | 94% |
| CCOP(=O)(Cc1ccc(C(=O)Nc2ccccn2)cc1)OCC | 68% |
| CCOP(=O)(Cc1ccc(C(=O)Nc2nc(-c3ccccc3)ns2)cc1)OCC | 108% |
| CCOP(=O)(Cc1ccc(C(=O)Nc2ccc(Br)cc2C#N)cc1)OCC [IBROLIPIM] | 56% |

Test system: RPTEC
Experiment: Compound was evaluated for the renal proximal tubular epithelial cell (RPTEC) proliferation assay using RPTEC''s at a dose of 0.1 uM
Assay type: functional
Conditions: Homo sapiens
Procedure, shortened: as §2

| SMILES | inhibition at 0.1 µM |
| --- | --- |
| Cc1c(Cc2c(Cl)cccc2Cl)c(=O)oc2cc(OCC(=O)OCC(=O)c3ccccc3)ccc12 | 35% |
| CCOP(=O)(Cc1ccc(C(=O)Nc2nc3c(OC)cc(OC)cc3s2)cc1)OCC | 33% |
| CCOC(=O)c1cc(NC(=O)NC(=O)c2c(Cl)cccc2Cl)ccc1Oc1cncc(Cl)c1 | -1% |
| CO/C(O)=C(/C=N/c1ccc(Oc2ccccc2OC(C)C)nc1)NC(=O)c1ccccc1 | 2% |
| Cc1c(Cc2c(Cl)cccc2Cl)c(=O)oc2cc(OCC(=O)OCC(=O)c3ccc(Cl)cc3)ccc12 | 16% |
| CCOP(=O)(Cc1ccc(C(=O)Nc2cc(-c3ccc(Cl)cc3)no2)cc1)OCC | 30% |
| CCOP(=O)(Cc1ccc(C(=O)Nc2ccccn2)cc1)OCC | 23% |
| CCOP(=O)(Cc1ccc(C(=O)Nc2nc(-c3ccccc3)ns2)cc1)OCC | 33% |
